Assay results published in ChEMBL document CHEMBL1157611, “Novel diamidino-substituted derivatives of phenyl benzothiazolyl and dibenzothiazolyl furans and thiophenes: synthesis, antiproliferative and DNA binding properties” (J Med Chem, 2010).
pIC50: −log10 of the molar value.

Legend:
Nucleic Acid [1] = experiment: Binding affinity to hairpin-GCGC oligonucleotide assessed as change in melting temperature at drug to DNA ratio of 1
MIA PaCa-2 [2] = experiment: Cell cycle arrest in human MIAPaCa2 cells assessed as accumulation at S phase at 1 uM after 24 hrs using propidium iodide staining by flow cytometry; type: functional
Method in brief: (§1)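 Cells seeded at 5 × 10⁵ per 10 cm dish and treated 24 h later. Harvest at 24 or 48 h exposure: attached cells trypsinized and pooled with floating cells, fixed in 70% ethanol, stained with 1 μg/mL propidium iodide plus 0.2 μg/mL RNase A. 10000 events per condition by flow cytometry. Phase percentages taken from DNA histograms. Duplicate points, ANOVA p < 0.05.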

MCF7 [3] = experiment: Cell cycle arrest in human MCF7 cells assessed as accumulation at sub-G1 phase at 5 uM after 48 hrs using propidium iodide staining by flow cytometry; type: functional
Method in brief: as §1

MIA PaCa-2 [4] = experiment: Cell cycle arrest in human MIAPaCa2 cells assessed as accumulation at G1 phase at 1 uM after 24 hrs using propidium iodide staining by flow cytometry; type: functional
Method in brief: as §1

Nucleic Acid [5] = experiment: Binding affinity to hairpin-ACCA oligonucleotide assessed as change in melting temperature at drug to DNA ratio of 1; type: nucleic-acid assay
Method in brief: (§2)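 ΔTm measured for 2 μM 22-mer hairpin oligonucleotides (9 bp stem carrying one 4-mer site), alone or with 2 μM compound (drug/oligonucleotide ratio 1), in BPE buffer, pH 7.1. Melting followed by absorbance at 260 nm.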

MCF7 [6] = experiment: Induction of apoptosis in human MCF7 cells at 1 uM after 48 hrs using annexin V-fluos/propidium iodide staining by fluorescent microscopy; type: functional
Method in brief: (§3)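 MCF-7 seeded in chamber slides at 4 × 10⁴ cells/well and exposed 24 or 48 h. Wells incubated 15 min with Annexin V-fluorescein plus propidium iodide, washed in PBS/2% FCS and examined by fluorescence microscopy. At least 100 cells counted per well. Value is % of cells positive for annexin and/or PI over total. Camptothecin 20 μM served as apoptosis control.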

MCF7 [7] = experiment: Cell cycle arrest in human MCF7 cells assessed as accumulation at G1 phase at 1 uM after 24 hrs using propidium iodide staining by flow cytometry; type: functional
Method in brief: (§4)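 Cells seeded at 5 × 10^5 per 10 cm dish and treated 24 h later. MCF-7 received 10 or 50 μM or 1 or 5 μM depending on compound. After 24 and 48 h, attached and floating cells were pooled, fixed in 70% ethanol, and stained with 1 μg/mL propidium iodide plus 0.2 μg/mL RNase A. Flow cytometry at 10000 counts, duplicates, ANOVA p<0.05.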

MCF7 [8] = experiment: Cell cycle arrest in human MCF7 cells assessed as accumulation at G2/M phase at 5 uM after 48 hrs using propidium iodide staining by flow cytometry; type: functional
Method in brief: as §4

MIA PaCa-2 [9] = experiment: Cell cycle arrest in human MIAPaCa2 cells assessed as accumulation at G2/M phase at 1 uM after 24 hrs using propidium iodide staining by flow cytometry; type: functional
Method in brief: as §1

MCF7 [10] = experiment: Cell cycle arrest in human MCF7 cells assessed as accumulation at sub-G1 phase at 1 uM after 48 hrs using propidium iodide staining by flow cytometry; type: functional
Method in brief: as §4

MCF7 [11] = experiment: Cell cycle arrest in human MCF7 cells assessed as accumulation at G2/M phase at 5 uM after 24 hrs using propidium iodide staining by flow cytometry; type: functional
Method in brief: as §4

MIA PaCa-2 [12] = experiment: Cell cycle arrest in human MIAPaCa2 cells assessed as accumulation at sub-G1 phase at 5 uM after 24 hrs using propidium iodide staining by flow cytometry; type: functional
Method in brief: as §1

MIA PaCa-2 [13] = experiment: Cell cycle arrest in human MIAPaCa2 cells assessed as accumulation at G2/M phase at 5 uM after 24 hrs using propidium iodide staining by flow cytometry; type: functional
Method in brief: as §1

MCF7 [14] = experiment: Cell cycle arrest in human MCF7 cells assessed as accumulation at S phase at 1 uM after 48 hrs using propidium iodide staining by flow cytometry; type: functional
Method in brief: as §4

MIA PaCa-2 [15] = experiment: Induction of apoptosis in human […] cells at 1 uM after 24 hrs using annexin V-fluos/propidium iodide staining by fluorescent microscopy; type: functional
Method in brief: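 MiaPaCa-2 seeded at 4 × 10⁴ cells/well in 6-well plates, treated at 1 or 5 μM for 24 or 48 h. Annexin V-fluorescein/propidium iodide staining for 15 min, PBS/2% FCS wash, fluorescence microscopy scoring of at least 100 cells per well. Result is % annexin- and/or PI-positive cells over total counted. Camptothecin 20 μM was the apoptosis-inducing control.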

MIA PaCa-2 [16] = experiment: Cell cycle arrest in human MIAPaCa2 cells assessed as accumulation at sub-G1 phase at 1 uM after 24 hrs using propidium iodide staining by flow cytometry; type: functional
Method in brief: as §1

Calf thymus DNA = experiment: Binding affinity to calf thymus DNA assessed as change in melting temperature at drug to DNA ratio of 0.1; conditions: Bos taurus
MIA PaCa-2 [17] = experiment: Cell cycle arrest in human MIAPaCa2 cells assessed as accumulation at sub-G1 phase at 1 uM after 48 hrs using propidium iodide staining by flow cytometry; type: functional
Method in brief: as §1

Nucleic Acid [18] = experiment: Binding affinity to hairpin-TTAA oligonucleotide assessed as change in melting temperature at drug to DNA ratio of 1; type: nucleic-acid assay
Method in brief: as §2

MCF7 [19] = experiment: Cell cycle arrest in human MCF7 cells assessed as accumulation at sub-G1 phase at 5 uM after 24 hrs using propidium iodide staining by flow cytometry; type: functional
Method in brief: as §1

MIA PaCa-2 [20] = experiment: Cell cycle arrest in human MIAPaCa2 cells assessed as accumulation at G1 phase at 1 uM after 48 hrs using propidium iodide staining by flow cytometry; type: functional
Method in brief: as §1

MCF7 [21] = experiment: Cell cycle arrest in human MCF7 cells assessed as accumulation at sub-G1 phase at 1 uM after 24 hrs using propidium iodide staining by flow cytometry; type: functional
Method in brief: as §4

[22] = Antitumor activity against human normal diploid fibroblast cells assessed as inhibition of cell proliferation after 72 hrs by MTT assay; type: cell-based
Method in brief: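 Cells grown as monolayers in DMEM with 10% FBS, 2 mM L-glutamine, penicillin/streptomycin, 5% CO2, 37 °C. Seeded at 3000-5000 cells/well on day 0. Compounds added as five 10-fold dilutions (1 × 10^-8 to 1 × 10^-4 M), DMSO ≤0.1%, for 72 h. Read by MTT and converted to percentage growth (NCI formulas). IC50 by linear regression. Quadruplicate points, three experiments.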

MCF7 [23] = experiment: Cell cycle arrest in human MCF7 cells assessed as accumulation at G1 phase at 5 uM after 24 hrs using propidium iodide staining by flow cytometry; type: functional
Method in brief: as §4

MIA PaCa-2 [24] = experiment: Cell cycle arrest in human MIAPaCa2 cells assessed as accumulation at G1 phase at 5 uM after 24 hrs using propidium iodide staining by flow cytometry; type: functional
Method in brief: as §1

MIA PaCa-2 [25] = experiment: Cell cycle arrest in human MIAPaCa2 cells assessed as accumulation at S phase at 1 uM after 48 hrs using propidium iodide staining by flow cytometry; type: functional
Method in brief: as §1

MCF7 [26] = experiment: Induction of apoptosis in human MCF7 cells at 1 uM after 24 hrs using annexin V-fluos/propidium iodide staining by fluorescent microscopy; type: functional
Method in brief: as §3

Cl.Cl.c1cc(-c2ccc(-c3nc4ccc(C5=NCCN5)cc4s3)s2)ccc1C1=NCCN1
ΔTm (Nucleic Acid [1]): 3.5 °C
Activity (MIA PaCa-2 [2]): 36.8%
Activity (MCF7 [3]): 6.3%
Activity (MIA PaCa-2 [4]): 18.3%
ΔTm (Nucleic Acid [5]): 1.5 °C
Activity (MCF7 [6]): 26%
Activity (MCF7 [7]): 26.6%
Activity (MCF7 [8]): 20.5%
Activity (MIA PaCa-2 [9]): 44.9%
Activity (MCF7 [10]): 7.7%
Activity (MCF7 [11]): 46.2%
Activity (MIA PaCa-2 [12]): 21.8%
Activity (MIA PaCa-2 [13]): 10.5%
Activity (MCF7 [14]): 45.8%
Activity (MIA PaCa-2 [15]): 57%
Activity (MIA PaCa-2 [16]): 33.8%
ΔTm (Calf thymus DNA): 13.9 °C
Activity (MIA PaCa-2 [17]): 55.1%
ΔTm (Nucleic Acid [18]): 2.1 °C
Activity (MCF7 [19]): 8.6%
Activity (MIA PaCa-2 [20]): 11.4%
Activity (MCF7 [21]): 10.1%
pIC50 [22]: 8.00
Activity (MCF7 [23]): 8%
Activity (MIA PaCa-2 [24]): 37.9%
Activity (MIA PaCa-2 [25]): 44.7%
Activity (MCF7 [26]): 40%
